Data on five compounds can be found in PMC5010146 (European journal of medicinal chemistry, 2016).

The target in test [1] is T1, 15-LOX-1 (Homo sapiens, UniProt P16050).
T1 sequence (P16050 1-662): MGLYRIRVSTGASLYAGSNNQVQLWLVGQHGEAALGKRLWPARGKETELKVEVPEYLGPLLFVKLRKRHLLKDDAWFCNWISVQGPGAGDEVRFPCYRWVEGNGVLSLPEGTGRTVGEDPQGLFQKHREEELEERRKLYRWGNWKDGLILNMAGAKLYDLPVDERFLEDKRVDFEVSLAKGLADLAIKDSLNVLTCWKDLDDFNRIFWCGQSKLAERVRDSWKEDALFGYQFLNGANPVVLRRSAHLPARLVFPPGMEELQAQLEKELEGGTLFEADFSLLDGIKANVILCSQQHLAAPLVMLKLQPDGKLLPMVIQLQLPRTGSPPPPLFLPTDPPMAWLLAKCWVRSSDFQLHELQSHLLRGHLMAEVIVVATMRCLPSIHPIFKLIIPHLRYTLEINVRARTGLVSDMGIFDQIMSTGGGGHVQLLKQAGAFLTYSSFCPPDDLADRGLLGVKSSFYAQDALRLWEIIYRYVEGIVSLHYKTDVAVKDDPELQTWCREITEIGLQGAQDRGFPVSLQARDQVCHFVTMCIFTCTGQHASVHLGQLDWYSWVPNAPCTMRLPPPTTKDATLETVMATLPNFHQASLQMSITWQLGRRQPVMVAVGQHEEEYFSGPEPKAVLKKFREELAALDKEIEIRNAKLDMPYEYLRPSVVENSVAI
As to the kind of experiment: 15-LOX-1 enzyme inhibition, UV absorbance. It counts as biochemical.

The subject of test [2] is HT-22 cells. As to the kind of experiment: Glutamate-induced cell death, xCELLigence impedance and MTT. Type of test: cell-based.
For test [3], the target named is T2, human 15-lipoxygenase-1 (15-LOX-1) (Homo sapiens, UniProt P16050).
T2 sequence (P16050 1-662): T1 sequence (P16050 1-662)
Kind of test: Michaelis-Menten enzyme kinetics analysis of 15-LOX-1 inhibition. It counts as biochemical. The conditions noted are these: Lineweaver-Burk: Km increases, Vmax constant.

Test [4] relates to 15-LOX-1. Conditions: mouse, transient cerebral ischemia; cited from earlier work.
Test [5] concerns HT-22 cells. Kind of test: Glutamate-induced lipid peroxidation, BODIPY staining, FACS. Type of test: cell-based. The conditions noted are these: 1 μM, 16 h after initiation of glutamate challenge. The method, boiled down:
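HT-22 cells were seeded at 5x10^4 per well, left overnight, then exposed to 4 mM glutamate with or without test compound (10 µM) or 1 µM reference inhibitor for 6–7 h or 14–16 h. Staining used BODIPY 581/591 C11 (2 µM final, 1 h, 37°C). The red-to-green fluorescence shift was read by FACS at 488 nm excitation. At least three independent experiments, triplicates.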

On to `CCCCNC(=O)c1cc(-c2ccc(Cl)cc2)sc1N` [Compound 3l, 2-amino-N-butyl-5-(4-chlorophenyl)thiophene-3-carboxamide], for which the “inhibitory potency in words” value in test [1] was “inactive”.

Consider `CCCCNC(=O)c1cc(-c2ccc(Br)cc2)sc1N` [Compound 3m, 2-amino-5-(4-bromophenyl)-N-butylthiophene-3-carboxamide], for which the “inhibitory potency in words” value in test [1] was “inactive”.

Turning to `CCCCNC(=O)c1cc(Cc2ccccc2)sc1N` [Compound 3n, 2-amino-5-benzyl-N-butylthiophene-3-carboxamide], the “inhibitory potency in words” value in test [1] was “inactive”. Regarding `CCCCNC(=O)c1cc(-c2ccccc2)sc1N` [Compound A9, 2-amino-N-butyl-5-phenylthiophene-3-carboxamide], the “time of addition after glutamate challenge at which cells were still protected” value in test [2] (post-treatment 5 and 10 μM, added 2-8 h after glutamate) is on record as “up to 8 h”. Also, the “mechanism of 15-LOX-1 inhibition” value in test [3] was “competitive inhibition”. `c1ccc2c(c1)SCc1c-2[nH]c2ccccc12` [PD-146176]: the “effect on infarct size” value in test [4] was “significantly reduced the infarct size”. In test [2] (1 μM), the “protection against glutamate toxicity compared with ThioLox” value is on record as “Comparable results”. Besides, the “effect on boost of lipid peroxides” value in test [5] is on record as “significantly attenuated”.
